# Screening results as filed in PubChem.
# This is a sample that favours compounds with a hit; in the whole collection about 2.2% have one here.
# LMPTP block = LMPTP (human) inhibition; P24666; AID 651560; recombinant LMPTP-A, OMFP fluorogenic substrate, fluorescence intensity; 0.22% of 360,000 active; inhibition, % at 20 µM;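 active = compounds that cut the enzyme signal by at least half of the control window in the single-dose screen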;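 also: plate controls were DMSO wells with enzyme plus substrate for no effect and substrate without enzyme for full effect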
#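 Test system: LMPTP-A phosphatase enzyme; input: 0.625 nM LMPTP-A final; reagent: OMFP substrate, 400 µM final; compound dosing: 20 µM single dose, 3% DMSO; incubation: 50 min dark incubation at room temperature; measured by: endpoint fluorescence intensity from OMFP dephosphorylation; measure: % inhibition relative to no-enzyme and uninhibited control wells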
# GRK2 inh = inhibitors of human GRK2 displacing RNA aptamer; P25098; bead flow cytometry, FAM-aptamer displacement from GRK2; inhibition of aptamer binding, % at 10 µM; 0.59% of 330,000 active; AID 488847;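 active = inhibition of aptamer binding above 40%, roughly 3 SD of noise, on plates passing a quality check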;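 also: median bead fluorescence of bound FAM aptamer so fluorescent compounds give negative values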
# Target sequence (P25098 whole entry, looked up): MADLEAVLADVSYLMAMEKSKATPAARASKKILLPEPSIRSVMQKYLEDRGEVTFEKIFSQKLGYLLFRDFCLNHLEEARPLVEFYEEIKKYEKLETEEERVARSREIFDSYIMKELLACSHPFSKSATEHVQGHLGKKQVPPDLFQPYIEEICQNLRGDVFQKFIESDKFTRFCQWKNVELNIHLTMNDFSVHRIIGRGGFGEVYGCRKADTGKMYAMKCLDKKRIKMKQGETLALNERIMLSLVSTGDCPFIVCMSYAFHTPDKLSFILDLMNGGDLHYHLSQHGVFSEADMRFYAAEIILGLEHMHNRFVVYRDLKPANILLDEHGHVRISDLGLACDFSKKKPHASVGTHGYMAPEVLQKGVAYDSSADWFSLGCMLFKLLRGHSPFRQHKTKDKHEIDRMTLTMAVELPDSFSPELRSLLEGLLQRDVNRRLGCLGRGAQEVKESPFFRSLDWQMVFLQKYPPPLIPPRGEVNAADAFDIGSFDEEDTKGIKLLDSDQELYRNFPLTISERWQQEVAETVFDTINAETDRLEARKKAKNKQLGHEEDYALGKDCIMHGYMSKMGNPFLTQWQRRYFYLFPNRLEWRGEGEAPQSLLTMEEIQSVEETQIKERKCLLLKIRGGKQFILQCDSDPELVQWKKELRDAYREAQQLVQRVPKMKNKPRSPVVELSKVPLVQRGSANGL
# DNMT1 inh = DNMT1 (human) enzyme inhibition; P26358; DNMT1 molecular beacon, Hinp1I cleavage, fluorescence; inhibition (reported as % activation of signal), % at 10 µM; 0.83% of 360,000 active; AID 588458; in the data active = inhibition above about 50%
# STEP inh = STEP (human) phosphatase inhibition. recombinant STEP, OMFP fluorogenic substrate, fluorescence. inhibition, % at 20 µM. 0.25% of 360,000 active;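 active = inhibition at 20 µM, scaled per plate between control wells, above about 37%, limit read from the data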;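 also: 0% = DMSO with enzyme and substrate and 100% = substrate only without enzyme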
#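 Assay system: isolated STEP enzyme. Buffer or medium: pH 6.0 Bis-Tris with DTT and Tween 20. Also added: fluorogenic phosphatase substrate OMFP at 25 µM final. Dosing: 20 µM, 1% DMSO. Timing: 20 min reaction, room temperature, in the dark. Measured by: fluorescence intensity, excitation 480 nm, emission 540 nm. Evaluation: normalized % inhibition.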
# Scp1 inh = inhibitors of human Scp-1 phosphatase | Q9GZU7 | Recombinant Scp1, phosphopeptide, malachite green phosphate absorbance | inhibition, % at 20 µM | 0.88% of 340,000 active | AID 493091;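 active = inhibition above about 50% at 20 µM, limit read from the data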;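 also: plate controls were DMSO wells with enzyme for no effect and wells lacking enzyme for full effect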
#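 Material: truncated SCP-1 phosphatase (76-261aa) / Buffer or medium: 50 mM Tris acetate pH 5.5, 0.005% Tween-20, 10 mM MgCl2 / Compound dosing: one concentration, 20 µM, with 1.0% DMSO / Incubation: 45 min room-temperature reaction, 5 min colour, 30 min stabiliser / Detection: colorimetric free-phosphate detection, absorbance 630 nm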
# SUMO1-SIM PPI = SUMO1-SIM interaction modulation; AID 602429; inhibition, % at 20 µM; 0.33% of 360,000 active; SUMO1 binding to a labelled peptide, TR-FRET, 1 h; P63165; in the data active = inhibition above about 37%
# Scp-1 conf = Scp-1 (human) inhibition, single-dose confirmed; recombinant SCP-1 catalytic domain, phosphate release, malachite green absorbance; inhibition, % at 20 µM; AID 540281; shares compounds with Scp1 inh; 61% of 2,500 active;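 also: plate controls were DMSO with enzyme for no effect and buffer wells lacking enzyme for full effect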
# MG interference = counter-screen for Scp-1 inhibitors: colorimetric interference; shares compounds with Scp1 inh; apparent inhibition (interference), % at 20 µM; Colorimetric interference counterscreen, malachite green absorbance 630 nm; 2,500 tested, under 10 active;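 also: compounds added after enzyme reaction finished so only phosphate colour detection is probed; plate controls were DMSO wells with completed Scp-1 reaction for no effect and substrate wells lacking enzyme for full effect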
# Scp-1 Tm shift = Scp-1 (human) binding by thermal shift. shares compounds with Scp1 inh. Recombinant SCP1, Sypro Orange thermal shift Tm. thermal shift relative to vanadate control, % at 40 µM. 25% of 1,500 active. AID 540329;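 active = substances whose mean melting-temperature shift, as a percentage of the reference inhibitor's shift, reaches about 5.3%, limit read from the data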;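 also: 0% = Tm of DMSO wells and 100% = Tm with sodium orthovanadate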
# Active calls of the source: *; . = no result shown.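 The calls were made as follows, unless noted: active = inhibition of at least 30% at 20 µM; inactive = the rest.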
SMILES,LMPTP block,GRK2 inh,DNMT1 inh,STEP inh,Scp1 inh,SUMO1-SIM PPI,Scp-1 conf,MG interference,Scp-1 Tm shift
CC(=O)NC1=NC(=O)/C(=C/c2cc(C)n(-c3cccc(C(=O)O)c3)c2C)S1,16.4,.,93.2*,34.1,71.8*,22.6,53.1*,-21.1,5.3*
COc1ccc(CNC(=O)CC[C@H]2O[C@@H](n3cnc4c(NC(=O)c5ccccc5)ncnc43)[C@H](O)[C@@H]2O)cc1,-0.4,.,1.4,1.8,.,1.8,.,.,.
NS(=O)(=O)c1ccc(CCNS(=O)(=O)c2ccccc2)cc1,-0.5,0.0,2.6,-1.4,5.5,-0.7,.,.,.
O=C(NNC(=O)c1ccc2ccccc2c1)c1ccc(Cl)c(Cl)c1,15.2,.,26.1,1.0,63.8*,2.9,58.2*,-7.6,-23.2
Cc1cc(C)c(C(=O)COC(=O)c2cccc(S(=O)(=O)N3CCOCC3)c2)cc1C,1.1,.,-3.6,-3.3,.,4.2,.,.,.
O=C(CN1C(=O)C2CCCCC2C1=O)Nc1ccccc1N1CCCC1 (stereo not drawn),0.8,2.0,-0.1,1.4,62.3*,-0.8,-15.1,-12.0,.
Cc1ccc(-c2nc3c(c(=O)c4ccccc4n3C)c(=O)n2-c2ccc(F)cc2)cc1,-1.2,5.0,27.3,1.3,2.7,-60.3,.,.,.
COc1cc(/C=C/c2[nH]c(=O)[nH]c(=O)c2[N+](=O)[O-])ccc1OCCC(C)C,1.5,4.0,13.5,-0.9,62.6*,15.4,71.2*,-9.8,1.6
CCCCNC(=O)C1C(c2ccccc2)=Nc2ccccc2N1C(=O)c1ccc(C)cc1 (stereo not drawn),1.1,.,.,.,.,1.3,.,.,.
CC(CC(c1ccccc1)N1CCc2ccccc2C1)=NO (stereo not drawn),-1.8,.,-4.4,-0.2,.,3.6,.,.,.
O=C(c1cc2ncc(Br)cn2n1)N1CCN(C(=O)c2ccco2)CC1,-0.9,17.0,29.8,1.1,56.2*,5.6,42.7*,-11.5,-10.1
COc1ccc2[nH]cc(C(O)CN3CCC(C(N)=O)CC3)c2c1 (stereo not drawn),1.3,2.0,-3.3,-0.5,71.2*,-1.9,2.4,-1.0,.
CCOC(=O)c1ccc2c(c1)n(CC)c(/C=C/N(C)c1ccccc1)[n+]2CC,-1.5,2.0,4.7,1.5,94.1*,-1.7,97.5*,-1.3,-17.9
COc1ccc(C2C(C#N)=C(N)OC3=C2C(=O)CC(C)(C)C3)c(OC)c1OC (stereo not drawn),-2.0,5.0,-0.5,0.4,50.8*,0.2,-16.0,-13.1,.
Fc1ccc2c(-c3cccc(C(F)(F)F)c3)c(-c3ccccc3)ncc2c1,4.7,2.0,11.6,0.5,6.0,5.0,.,.,.
O=C(CSc1nc(O)cc(=O)[nH]1)C1CC1,-1.0,0.0,1.5,-4.8,52.6*,0.6,-11.7,-16.7,.
Cc1nc(-c2ccc(F)cc2)c(CC(=O)N(C)CC(=O)Nc2ccc(Br)cc2C)s1,0.1,0.0,-1.9,-0.2,-0.8,-14.5,.,.,.
O=C(O)c1ccc(-n2ncc3c2/C(=C\c2cccc([N+](=O)[O-])c2)CC3)cc1,19.1,.,1.4,5.4,64.5*,9.0,63.5*,-13.9,2.9
CN(C1=NS(=O)(=O)N=C(N(C)c2ccccc2)O1)c1ccccc1,-0.2,.,47.1,-1.0,.,1.5,.,.,.
Cc1ccc(OCC(=O)N2c3ccccc3NC(=O)C2(C)C)c([N+](=O)[O-])n1,-1.5,8.0,0.0,-0.6,4.3,7.4,.,.,.
COc1ccc(Nc2nnc(-c3ccncc3)s2)cc1Cl,64.0*,0.0,69.1*,61.1*,94.4*,92.8*,67.9*,-12.8,-6.3
O=C(Nc1ccc2c(c1)CN(Cc1ccccc1O)CC2)C1CCCO1 (stereo not drawn),0.2,3.0,1.4,0.7,-11.0,-4.8,.,.,.
Cc1ccc(S(=O)(=O)NC(=O)c2ccc(-c3ccc(C)c4ccccc34)o2)cc1,-0.1,0.0,24.1,4.4,61.3*,-3.4,76.7*,-4.0,2.5
CCC1NC(=O)c2cccnc2-n2c1nc1ccc(F)cc1c2=O (stereo not drawn),-1.3,.,-0.3,2.0,.,0.7,.,.,.
O=C1C=C(OCCF)CC(c2ccccc2C(F)(F)F)O1 (stereo not drawn),-0.6,.,.,.,.,0.9,.,.,.
SMILES,LMPTP block,GRK2 inh,DNMT1 inh,STEP inh,Scp1 inh,SUMO1-SIM PPI,Scp-1 conf,MG interference,Scp-1 Tm shift
Cc1ccc(C(=O)NNC(=O)c2ccc3ccccc3c2O)cc1,1.1,2.0,-1.5,11.3,75.0*,1.6,56.3*,-26.2,2.2
Cc1ccc(-n2[nH]c(C)c(/C=N/Nc3ccc([N+](=O)[O-])cc3[N+](=O)[O-])c2=O)cc1C,39.1,0.0,-48.6,70.3*,95.5*,1.6,67.5*,-21.1,10.7*
C[C@H](CO)N1C[C@H](C)[C@@H](CN(C)S(=O)(=O)c2ccccc2)Oc2c(NS(=O)(=O)c3ccccc3)cccc2C1=O,-1.0,2.0,-0.5,3.0,0.6,6.1,.,.,.
Cc1ccc(CN2CC(C(=O)Nc3ncc(C)s3)CC2=O)cc1 (stereo not drawn),-1.1,.,5.3,1.4,50.7*,0.2,2.0,-9.3,.
Cn1cc(Cl)c(C(=O)Nc2cccc(Cl)c2Cl)n1,16.3,0.0,20.6,-1.2,72.0*,2.9,75.8*,-14.5,-0.8
C=CCOc1ccc(/C=C\c2nc(O)c([N+](=O)[O-])c(=O)[nH]2)cc1OC,-0.9,0.0,9.0,2.5,62.0*,7.3,58.8*,-2.1,-8.0
CC(Nc1nc(-c2ccc(F)cc2)cs1)c1nc2cc(C(F)(F)F)ccc2n1CCOCCO (stereo not drawn),2.0,2.0,-21.4,-0.1,-2.3,1.0,.,.,.
COCCCn1c(-c2ccco2)nc2ccccc2c1=O,0.2,0.0,-4.9,-1.8,0.6,-4.7,.,.,.
Cc1ccc(CC(=O)N/N=C/c2ccc(OC(=O)c3ccc([N+](=O)[O-])cc3)cc2)cc1,14.8,0.0,41.0,3.0,61.0*,-5.6,41.8*,-6.5,-4.1
CC(=O)Nc1ccc(-n2nnnc2SCC(=O)Nc2cccc(NC(=O)c3ccco3)c2)cc1,0.1,1.0,-4.0,4.4,55.3*,30.5,30.2*,-5.4,2.6
